# Screening results from PubChem.
# Shown are actives, neighbours in structure and some others; about 4.7% of the full set was active somewhere.
# IMP-1 inh: blocks Pseudomonas aeruginosa IMP-1 metallo-beta-lactamase; purified IMP-1, nitrocefin hydrolysis, epi-absorbance fluorescence; inhibition, % at 5.6 µM; hit rate 0.45% among 290,000; AID 1556;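 active means inhibition above the mean plus 3 SD of all compounds in the same screening run, cut at about 4.5% in these data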
#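 System: purified IMP-1; amount: IMP-1 0.2 nM before substrate addition; compound: single dose, 5.6 µM; times: 25 °C, 15 min preincubation, 25 min reaction; signal: Epi-absorbance via hydrolysed-nitrocefin quenching of white-plate fluorescence, 480/530 nm, EDTA stop; benchmarks: DMSO with and without IMP-1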
# Jurkat NFkB inh: inhibitors of the PMA/ionomycin-induced NF-kB reporter in Jurkat cells; PMA/ionomycin-induced NF-kB luciferase reporter, luminescence; inhibition, % at 4 µM; hit rate 0.53% among 330,000; AID 435003; in the data active means inhibition above about 50%
# aSyn UTR inh: 5' untranslated region of α-synuclein, MLPCN primary screen | inhibition, % (tested at 7.5 µM) | hit rate 0.82% among 300,000 | AID 1813 | alpha-synuclein 5'UTR reporter, inhibitor activity; in the data active means inhibition above about 60%; inconclusive means no clear call, values can overlap the other calls;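 further: H4 neuroglioblastoma cells stably carrying SNCA 5'UTR luciferase fusion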
# VIM-2 inhibitor: inhibitors of Pseudomonas aeruginosa VIM-2 metallo-beta-lactamase | AID 1527 | hit rate 0.89% among 290,000 | purified VIM-2, nitrocefin hydrolysis, epi-absorbance fluorescence | inhibition, % at 5.6 µM;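 active means inhibition above the mean of all tested compounds plus 3 SD, cutoff set per screening run, cut at about 7.5% in these data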;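 further: red hydrolysis product quenches plate fluorescence so inhibitors raise well fluorescence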
# Mdm2-MdmX inh: human Mdm2/MdmX binding inhibition; O15151+Q00987; SaOS-2 split-luciferase Mdm2/MdmX complementation, luminescence; inhibition, % at 8 µM; hit rate 3% among 330,000; AID 485346;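 active means inhibition of at least 50% at 8 µM in the primary screen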
# 697 NFkB inh: inhibitors of the PMA/ionomycin-induced NF-kB reporter in 697 B cells | 697 B-cell NF-kB luciferase reporter, 16 h | inhibition, % at 4 µM | hit rate 0.33% among 330,000 | AID 435022; in the data active means inhibition above about 35%
# Jurkat NFkB conf: lowers PMA/ionomycin-induced NF-kB signal in Jurkat cells | shares compounds with Jurkat NFkB inh | Jurkat NF-kB luciferase, 16 h | inhibition, % at 4 µM | hit rate 27% among 2,700 | AID 435020;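 active means inhibition reaching about 45% at 4 µM in either replicate, limit read from the data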
# 697 NFkB conf: lowers PMA/ionomycin-induced NF-kB signal in 697 B cells; shares compounds with 697 NFkB inh; 697 B-cell NF-kB luciferase, 16 h; inhibition, % at 4 µM; hit rate 35% among 2,000; in the data active means inhibition mostly above about 28%, no sharp cut-off; inactive means mostly below about 22%
# Mdm2-MdmX conf: confirmation of human Mdm2/MdmX interaction inhibitors; shares compounds with Mdm2-MdmX inh; Mdm2-MdmX binding, luminescent assay; inhibition, % at 8 µM; hit rate 55% among 10,000; AID 489028; in the data active means inhibition above about 40%
# Full FLuc ctr: counter-screen for Mdm2/MdmX inhibitors: full-length luciferase | shares compounds with Mdm2-MdmX inh | SaOS-2 full-length luciferase counterscreen, luminescence | inhibition, % at 8 µM | hit rate 77% among 6,200;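 active means mean inhibition at 8 µM reaching about 37%, which flags the compound as non-specific, limit read from the data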;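 further: p53-null SaOS-2 cells with luciferase driven by a doxycycline-inducible promoter; compound on cells about two nights before reading with doxycycline added after day one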
# A number is an active result; - = inactive; ? = inconclusive; . = no result given.
SMILES,IMP-1 inh,Jurkat NFkB inh,aSyn UTR inh,VIM-2 inhibitor,Mdm2-MdmX inh,697 NFkB inh,697 NFkB conf,others
CC1(C)CCc2cc(-c3ccnc(=S)[nH]3)ccc2O1,-,-,-,-,-,-,-,Jurkat NFkB conf=-
Cc1ccc2nc(NC(=O)c3ccc(Br)o3)sc2c1,-,-,-,-,-,-,-,
CC(=O)c1c(C)[nH]c(C(=O)Nc2ccccc2N2CCOCC2)c1C,-,-,-,-,-,-,.,
CCOC(=O)c1c(C)[nH]c(C(=O)COC(=O)CCNS(=O)(=O)c2ccc(NC(C)=O)cc2)c1C,.,-,.,.,-,-,.,
COc1ccc(C(=O)Nc2ccc3ccccc3c2)cc1,-,-,-,-,-,-,-,Jurkat NFkB conf=-
CCN1CCc2c(sc(NC(=O)c3ccc(S(=O)(=O)N4CCOCC4)cc3)c2C(N)=O)C1,-,-,-,-,-,-,.,
CC(OC(=O)C1CCN(S(=O)(=O)c2ccc(F)cc2)CC1)C(=O)NC1CCCCC1C (configuration not stated),.,-,-,.,-,-,.,
CCc1ccc(NC(=O)c2cnn(-c3ccccc3)c2C)cc1,-,-,-,-,-,-,-,Jurkat NFkB conf=-
CCn1c(C)nc2cc(-c3nc4n(n3)Cc3ccccc3-4)ccc21,-,91,87,-,92,70,74,Jurkat NFkB conf=91;Mdm2-MdmX conf=99;Full FLuc ctr=51
Cc1nn(-c2ccccc2)c(C)c1/C=N/NC(=O)c1cc(-c2ccc(Cl)s2)[nH]n1,-,72,-,-,56,-,.,Jurkat NFkB conf=-;Mdm2-MdmX conf=59;Full FLuc ctr=49
O=C1NC[C@H](c2ccccc2)OC(=O)[C@@H](Cc2ccc(F)cc2)C/C=C\C[C@H]1CC(=O)N(CCO)Cc1ccccc1,.,-,.,.,85.2,39.8,24.2,Mdm2-MdmX conf=78.7;Full FLuc ctr=50.8
Cn1cc(/C=C/C(=O)c2ccccc2)c2ccccc21,-,-,-,-,-,-,-,Jurkat NFkB conf=-
COc1cccc(C(=O)Nc2ccc3ccccc3c2)c1,-,-,-,-,-,-,-,Jurkat NFkB conf=-
COc1ccc2oc(C(=O)Nc3nccs3)c(C)c2c1,.,-,-,.,-,-,-,Jurkat NFkB conf=-
O=C(Nc1ccc2[nH]c(=S)sc2c1)Nc1ccccc1F,-,-,-,-,-,-,-,
O=C(Nc1ccc(Cl)c(S(=O)(=O)N2CCOCC2)c1)c1ccc(OCC2CCCO2)cc1 (configuration not stated),-,60,-,-,75,-,.,Jurkat NFkB conf=64;Mdm2-MdmX conf=65;Full FLuc ctr=60
CCC(CC)C(=O)Nc1ccc([N+](=O)[O-])cn1,-,-,-,-,-,-,.,
CCCCOC(=O)Nc1ccc(S(=O)(=O)Nc2nc(C)cc(C)n2)cc1,-,-,-,-,-,-,.,
O=C(c1cccc(S(=O)(=O)N2CCc3ccccc32)c1)N1CCN(c2ccccn2)CC1,-,-,-,-,84.7,-,-,Mdm2-MdmX conf=83.8;Full FLuc ctr=38.9
CCN1/C(=C/c2cccc[n+]2C)Sc2ccc(OC)cc21,-,72,-,-,74,-,.,Jurkat NFkB conf=-;Mdm2-MdmX conf=48;Full FLuc ctr=78
COc1ccc(NC(=O)CSc2c3c(nc4ccccc24)CCC3)c(OC)c1,-,-,-,-,-,-,.,
CCOC(=O)[C@H]1[C@H]2COc3ccc(C)cc3[C@@H]2N2C(=O)c3ccc(Cl)cc3NC(=O)[C@@]12C,.,-,.,.,-,-,.,
O=C(COc1ccc(C(=O)c2ccccc2)cc1)NCc1ccc(F)cc1,-,69,113,-,63,-,.,Jurkat NFkB conf=-;Mdm2-MdmX conf=67;Full FLuc ctr=76
CCN1CCN(CCCNC(=O)c2cc3c(s2)-c2ccccc2OC3)CC1,-,-,-,-,-,-,.,
Cc1cc(C)cc(NC(=O)CSCc2cc(=O)n3ccsc3n2)c1,-,-,-,-,-,-,.,
SMILES,IMP-1 inh,Jurkat NFkB inh,aSyn UTR inh,VIM-2 inhibitor,Mdm2-MdmX inh,697 NFkB inh,697 NFkB conf,others
COc1ccc(-c2nc(-c3ccncc3)no2)c(OC)c1,-,-,-,-,-,-,-,Jurkat NFkB conf=-
C(=C\c1ccc2ccccc2n1)/c1ccccc1,-,-,66.9,-,-,-,-,
COC(=O)c1ccccc1NC(=O)c1ccc(-c2ccc(Br)cc2)o1,-,-,-,-,58,-,-,Mdm2-MdmX conf=62;Full FLuc ctr=152
CN(CCO)C(=O)c1ccc(-c2nn(C)c(=O)c3ccccc23)cc1,-,-,-,-,-,-,.,
c1cc(-c2cc3cc(N4CCOCC4)ccc3o2)cs1,.,-,-,.,-,-,-,Jurkat NFkB conf=-
O=[N+]([O-])c1ccc(-c2nc(C(Cl)Cl)c3ccccc3n2)cc1,-,97,129,-,99,-,.,Jurkat NFkB conf=-;Mdm2-MdmX conf=100;Full FLuc ctr=51
Cc1cc(C)c(-c2csc(NC(=O)c3n[nH]c(=O)c4ccccc34)n2)c(C)c1,-,-,-,-,60,-,-,Mdm2-MdmX conf=62;Full FLuc ctr=68
COc1cc(C(=O)COC(=O)C2CCCCC2)cc(OC)c1OC,.,-,.,.,-,-,.,
Nc1ncn([C@@H]2O[C@H](CO)[C@@H](O)[C@H]2O)c(=O)n1,.,80,-,.,52,-,.,Jurkat NFkB conf=85;Mdm2-MdmX conf=50;Full FLuc ctr=59
CCn1c(SCC(=O)Nc2ccc(-c3nc4ccc(C)cc4s3)cc2)nnc1-c1ccccc1,-,-,-,-,-,-,-,
O=C1N(c2ccccc2)CCN1c1ccccc1,-,-,-,-,-,-,-,Jurkat NFkB conf=-
O=C(NCCNCCO)C1(C(F)(F)F)C/C(=C\CCO)CCCO1 (configuration not stated),.,54,-,.,-,61,58,Jurkat NFkB conf=83
COc1ccc(NC(=O)CCS(=O)(=O)c2ccc(Cl)cc2)cc1,-,-,-,-,-,-,.,
CCOc1ccc2oc(C(=O)Nc3nccs3)c(C)c2c1,.,-,.,.,-,-,-,Jurkat NFkB conf=-
O=C(NC(=S)NNC(=O)c1ccco1)c1ccc(Br)cc1,-,-,-,-,-,-,.,
CCN1/C(=C/c2ccc3ccccc3[n+]2CC)C=Cc2ccccc21,-,97,-,-,89,-,.,Jurkat NFkB conf=71;Mdm2-MdmX conf=81;Full FLuc ctr=-
CCCN1C(=O)/C(=C/c2c(N3CCNC(=O)C3CC(=O)OCC)nc3c(C)cccn3c2=O)SC1=S (configuration not stated),-,-,-,-,73.5,36.7,36.3,Mdm2-MdmX conf=67.5;Full FLuc ctr=74.3
COc1ccc(-c2cc(-c3ccccc3)no2)cc1,.,-,-,.,-,-,-,Jurkat NFkB conf=-
COc1ccc(-c2cc(-c3ccccc3O)[nH]n2)cc1OC,-,-,-,-,-,-,.,Jurkat NFkB conf=-
CC(Sc1nnc(-c2cccnc2)o1)C(=O)NC1CCCCC1 (configuration not stated),.,-,.,.,-,-,.,
COc1ccc2nc(NC(=O)c3ccco3)sc2c1,-,-,-,-,-,-,-,
COc1cc(-c2nc(C(=O)NCC3CCCO3)cc3c2[nH]c2ccccc23)cc(OC)c1OC (configuration not stated),-,-,-,-,86,36,40,Mdm2-MdmX conf=54;Full FLuc ctr=56
